Measurements published in ChEMBL document CHEMBL2016495, “Design and synthesis of potent, isoxazole-containing renin inhibitors” (Bioorg Med Chem Lett, 2012).

How the values were obtained:
[1] = target: Cytochrome P450 3A4 (Homo sapiens, UniProt P08684); assay: Reversible inhibition of CYP3A4-mediated conversion of testosterone to 6-beta-hydroxy-testosterone after 30 mins; format: ADME
[2] = target: CYP3A4 (Homo sapiens, UniProt P08684); assay: Inhibition of CYP3A4 assessed as time dependent inhibition of conversion of testosterone to 6-beta-hydroxy-testosterone at 10 uM; format: ADME; conditions: probe testosterone
Sequence of CYP3A4 (P08684 whole entry): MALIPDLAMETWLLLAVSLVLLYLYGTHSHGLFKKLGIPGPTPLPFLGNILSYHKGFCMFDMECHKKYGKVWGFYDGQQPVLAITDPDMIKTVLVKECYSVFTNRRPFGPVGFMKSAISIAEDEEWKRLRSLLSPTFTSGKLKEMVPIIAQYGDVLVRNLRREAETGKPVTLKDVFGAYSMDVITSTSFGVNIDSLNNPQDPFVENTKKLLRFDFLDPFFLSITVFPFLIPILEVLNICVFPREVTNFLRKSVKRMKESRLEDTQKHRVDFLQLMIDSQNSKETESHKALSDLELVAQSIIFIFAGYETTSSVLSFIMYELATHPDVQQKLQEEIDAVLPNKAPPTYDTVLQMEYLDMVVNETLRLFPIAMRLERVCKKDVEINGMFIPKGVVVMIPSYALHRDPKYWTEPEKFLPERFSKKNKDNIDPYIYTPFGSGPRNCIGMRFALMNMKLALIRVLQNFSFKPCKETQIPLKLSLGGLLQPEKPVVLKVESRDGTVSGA

[3] = target: T1, Renin (Homo sapiens, UniProt P00797); assay: Inhibition of human recombinant renin using DNP-Lys-His-Pro-Phe-His-Leu-Val-Ile-His-D,L-Amp as substrate after 3 hrs by fluorescence analysis
T1 sequence (P00797 whole entry): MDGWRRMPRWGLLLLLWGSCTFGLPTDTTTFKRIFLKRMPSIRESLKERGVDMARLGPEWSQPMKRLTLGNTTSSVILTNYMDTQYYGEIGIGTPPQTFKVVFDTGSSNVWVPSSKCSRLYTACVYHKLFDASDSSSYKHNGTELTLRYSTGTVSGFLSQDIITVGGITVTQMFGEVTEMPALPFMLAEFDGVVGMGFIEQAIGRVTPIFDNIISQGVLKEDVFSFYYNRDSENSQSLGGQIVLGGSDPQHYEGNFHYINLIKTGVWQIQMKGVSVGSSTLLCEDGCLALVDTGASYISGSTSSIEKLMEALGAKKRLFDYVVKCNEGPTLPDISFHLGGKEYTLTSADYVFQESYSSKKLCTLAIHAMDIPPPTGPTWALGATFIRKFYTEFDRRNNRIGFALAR
Outline: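 Recombinant human renin at 100 pM, with or without inhibitor, and 6 µM Q-FRET substrate in 50 mM MOPS, 100 mM NaCl, pH 7.4, 0.002% Tween. Incubated at 37 °C for 3 h. Fluorescence (ex 328 / em 388 nm) was read at 0 and 3 h.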

[4] = target: Voltage-gated inwardly rectifying potassium channel KCNH2 (Homo sapiens, UniProt Q12809); assay: Binding affinity to human Erg
Sequence of Voltage-gated inwardly rectifying potassium channel KCNH2 (Q12809 whole entry): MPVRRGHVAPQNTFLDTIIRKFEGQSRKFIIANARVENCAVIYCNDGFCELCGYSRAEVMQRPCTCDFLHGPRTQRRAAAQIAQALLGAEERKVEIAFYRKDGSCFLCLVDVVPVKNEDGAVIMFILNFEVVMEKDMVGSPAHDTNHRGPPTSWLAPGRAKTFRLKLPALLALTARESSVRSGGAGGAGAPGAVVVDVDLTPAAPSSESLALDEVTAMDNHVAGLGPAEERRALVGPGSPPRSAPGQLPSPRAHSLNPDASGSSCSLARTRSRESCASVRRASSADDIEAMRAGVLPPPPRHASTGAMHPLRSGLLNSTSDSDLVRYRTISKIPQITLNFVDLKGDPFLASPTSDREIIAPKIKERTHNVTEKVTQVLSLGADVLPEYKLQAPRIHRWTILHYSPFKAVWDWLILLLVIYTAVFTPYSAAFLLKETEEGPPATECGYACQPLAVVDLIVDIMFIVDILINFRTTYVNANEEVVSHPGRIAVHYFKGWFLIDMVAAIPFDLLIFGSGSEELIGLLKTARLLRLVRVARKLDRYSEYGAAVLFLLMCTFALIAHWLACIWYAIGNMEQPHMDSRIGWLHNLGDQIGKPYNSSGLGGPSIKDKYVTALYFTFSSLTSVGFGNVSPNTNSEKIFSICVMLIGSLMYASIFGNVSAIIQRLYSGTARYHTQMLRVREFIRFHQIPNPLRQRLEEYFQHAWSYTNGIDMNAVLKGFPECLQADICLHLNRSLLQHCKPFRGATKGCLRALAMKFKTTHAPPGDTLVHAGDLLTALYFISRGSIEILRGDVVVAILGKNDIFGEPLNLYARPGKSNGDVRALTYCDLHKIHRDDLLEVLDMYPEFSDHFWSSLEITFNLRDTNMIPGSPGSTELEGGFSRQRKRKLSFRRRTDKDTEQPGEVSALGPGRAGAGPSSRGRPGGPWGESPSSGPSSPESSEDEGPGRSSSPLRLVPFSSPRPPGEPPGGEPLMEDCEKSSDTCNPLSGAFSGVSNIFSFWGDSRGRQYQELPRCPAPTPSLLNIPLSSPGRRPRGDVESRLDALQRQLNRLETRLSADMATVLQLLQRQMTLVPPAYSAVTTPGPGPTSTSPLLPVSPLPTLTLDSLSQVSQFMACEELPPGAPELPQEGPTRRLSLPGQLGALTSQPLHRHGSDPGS

[5] = target: T1, Renin; assay: Inhibition of human recombinant renin using QXL520-Lys-His-Pro-Phe-His-Leu-Val-Ile-His-Lys-(5-FAM) as substrate pretreated for 10 mins measured after 1 hr by fluorescence analysis in presence of human plasma
[6] = Clearance in Sprague-Dawley rat at 3 mg/kg, po and 0.5 mg/kg, iv; format: ADME, organism-based; conditions: in vivo
[7] = system: Rattus norvegicus; assay: Antihypertensive activity in double transgenic rat assessed as duration of decrease in blood pressure at 3 mg/kg, po; format: functional
[8] = system: Rattus norvegicus; assay: Antihypertensive activity in double transgenic rat assessed as decrease in blood pressure at 3 mg/kg, po; format: functional
[9] = Oral bioavailability in Sprague-Dawley rat at 3 mg/kg; format: ADME, organism-based; conditions: in vivo
Outline: (§1)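 Rats dosed orally at 3 mpk as a solution in 0.5% methyl cellulose.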

[10] = Volume of distribution at steady state in Sprague-Dawley rat at 3 mg/kg, po and 0.5 mg/kg, iv; format: ADME, organism-based; conditions: in vivo, read-out: Vdss
[11] = Half life in Sprague-Dawley rat at 3 mg/kg, po and 0.5 mg/kg, iv; format: ADME, organism-based; conditions: in vivo; outline: as §1
[12] = AUC in Sprague-Dawley rat at 3 mg/kg, po; format: ADME, organism-based; set-up: dose 3 mg/kg, route oral; conditions: plasma; outline: as §1

Sequence of Cytochrome P450 3A4 (P08684 whole entry): as the sequence (P08684 whole entry) above

Compound	IC50 [1] [µM]	inhibition at 10 µM [2] [%]	IC50 [3] [nM]	Ki [4] [µM]	other results
CC(=O)NCCc1ccccc1-c1onc([C@H]2CNCC[C@]2(O)c2ccc(F)c(F)c2)c1C(C)O (stereo partly drawn)	> 50	48	–	–	–
CC(=O)NCCc1cc(F)ccc1-c1onc([C@H]2CNCC[C@]2(O)c2ccc(F)c(F)c2)c1Br	45	78	–	–	IC50 [5]: 0.7 nM
CO[C@]1(c2ccc(F)c(F)c2)CCNC[C@@H]1c1noc(-c2ccccc2CCNC(C)=O)c1Br	28	60	0.17	–	–
CC(=O)NCCc1ccccc1-c1onc([C@H]2CNCC[C@]2(O)c2ccc(F)c(F)c2)c1C(C)=O	8	32	–	–	–
CC(=O)NCCc1ccccc1-c1onc([C@H]2CNCC[C@]2(O)c2ccc(F)c(F)c2)c1Br	33	68	0.27	–	clearance [6]: 108 mL/min/kg; Time [7]: 18 h; Activity [8]: 44 mmHg; bioavailability [9]: 16%; Vd [10]: 36 L/kg; half-life [11]: 342 min; AUC [12]: 0.14 µM·h
CC(=O)NCCc1ccccc1-c1ccc([C@H]2CNCC[C@@H]2c2ccc(F)c(F)c2)c(Cl)c1	20	–	–	–	–
COC[C@H](C)COCc1ccc([C@@]2(O)CCNC[C@@H]2c2noc(-c3ccccc3CCNC(C)=O)c2Br)cc1	29	10	0.26	31.2	clearance [6]: 124 mL/min/kg; Time [7]: 8 h; IC50 [5]: 0.67 nM; Activity [8]: 27 mmHg; bioavailability [9]: 18%; Vd [10]: 12 L/kg; half-life [11]: 84 min; AUC [12]: 0.13 µM·h
CC(=O)NCCc1ccccc1-c1onc([C@H]2CNCC[C@]2(O)c2ccc(F)c(F)c2)c1Cl	> 50	74	0.73	–	–
O[C@]1(c2ccc(F)c(F)c2)CCNC[C@@H]1c1cc(-c2c(Cl)cccc2Cl)no1	8	59	–	2.8	–
O[C@]1(c2ccc(F)c(F)c2)CCNC[C@@H]1c1cc(-c2ccc(F)cc2Cl)no1	7	36	–	–	IC50 [5]: > 9500 nM
CC(=O)NCCc1ccccc1-c1onc([C@H]2CNCC[C@]2(OCC(O)CO)c2ccc(F)c(F)c2)c1Br (stereo partly drawn)	> 50	18	–	> 60	clearance [6]: 70 mL/min/kg; bioavailability [9]: 0%; Vd [10]: 12 L/kg; half-life [11]: 114 min
O[C@]1(c2ccc(F)c(F)c2)CCNC[C@@H]1c1cc(-c2c(Cl)cccc2Cl)on1	17	60	–	9.8	IC50 [5]: > 9500 nM
CC(=O)NCCc1ccccc1-c1onc([C@H]2CNCC[C@@H]2c2ccc(F)c(F)c2)c1Br	13	75	–	19.5	–
CC(=O)NCCc1ccccc1-c1cc([C@H]2CNCC[C@]2(O)c2ccc(F)c(F)c2)no1	32	21	166	–	IC50 [5]: 331 nM
CC(=O)NCCc1ccccc1-c1onc([C@H]2CNCC[C@]2(C(N)=O)c2ccc(F)c(F)c2)c1Br	–	–	0.22	30	IC50 [5]: 0.6 nM

Now from value to compound, other results behind:

IC50 [1] [µM]	inhibition at 10 µM [2] [%]	IC50 [3] [nM]	Compound	Ki [4] [µM]	other results
> 50	67	0.06	O[C@]1(c2ccc(F)c(F)c2)CCNC[C@@H]1c1onc(-c2cccc3ccccc23)c1Br	4.2	–
19	60	–	O[C@]1(c2ccc(F)c(F)c2)CCNC[C@@H]1c1onc(-c2cccc(Cl)c2Cl)c1Br	–	–
3	22	–	O[C@]1(c2ccc(F)c(F)c2)CCNC[C@@H]1c1cc(-c2ccc(F)cc2Br)no1	1.7	–
20	77	–	Cc1cccc(-c2noc([C@H]3CNCC[C@]3(O)c3ccc(F)c(F)c3)c2Br)c1C	6	–
45	74	–	CC(=O)NCCc1ccccc1-c1noc([C@H]2CNCC[C@]2(O)c2ccc(F)c(F)c2)c1Br	–	–
18	76	1.14	O[C@]1(c2ccc(F)c(F)c2)CCNC[C@@H]1c1onc(-c2ccccc2Cl)c1Br	–	–
15	82	–	O[C@]1(c2ccc(F)c(F)c2)CCNC[C@@H]1c1onc(-c2c(Cl)cccc2Cl)c1Br	3.9	–
